# Most compounds without a hit are left out; they make up all but 4.6% or so of the library.
# OX1R antag-1 – antagonists of human orexin 1 receptor; CHO/OX1R cells, Fluo-8 calcium fluorescence, orexin A; 330,000 compounds, 0.43% hits; O43613; inhibition, % at 5 µM;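 active = inhibition above its plate's threshold, mean inhibition of all tested compounds on the plate plus 3 SD, cut at about 37% in these data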;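 also: 0% = orexin A challenge wells and 100% = SB-334867-A antagonist wells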
# Target sequence (O43613 whole entry, looked up): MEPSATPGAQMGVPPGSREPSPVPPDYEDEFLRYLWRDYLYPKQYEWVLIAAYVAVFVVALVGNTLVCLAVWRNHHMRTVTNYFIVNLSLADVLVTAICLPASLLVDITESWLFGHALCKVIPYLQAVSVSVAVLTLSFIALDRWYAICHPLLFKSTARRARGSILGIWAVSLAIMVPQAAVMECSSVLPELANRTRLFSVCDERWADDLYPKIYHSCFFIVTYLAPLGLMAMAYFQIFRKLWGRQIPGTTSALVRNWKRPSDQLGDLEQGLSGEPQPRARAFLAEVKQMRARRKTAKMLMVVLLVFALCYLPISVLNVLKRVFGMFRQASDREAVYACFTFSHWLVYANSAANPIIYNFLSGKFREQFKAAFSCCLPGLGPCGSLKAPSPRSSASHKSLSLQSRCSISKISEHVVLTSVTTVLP
# CHO parental Ca – signal in parental CHO cells, OX1R antagonist counter-screen. parental CHO-K1, ATP-induced calcium, Fluo-8 fluorescence. inhibition, % at 5.6 µM. 330,000 compounds, 0.63% hits;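 active = inhibition above that plate's mean sample inhibition plus 3 SD, cut at about 26% in these data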;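 also: 0% = ATP-challenged DMSO wells and 100% = DMSO wells without ATP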
#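 Material – parental CHO cells · Reagent – ATP stimulus · Compound – single nominal dose of 5.6 µM per compound · Detection – Fluo-8 fluorescence · Read-out basis – percent inhibition of calcium signal · Controls – ATP-challenged DMSO wells low, unchallenged DMSO wells high · Repeats – no replicates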
# OX1R antag-2 – blocks the human orexin 1 receptor | O43613 | OX1R-expressing cells, FRET antagonist read-out | inhibition, % at 6.6 µM | 330,000 compounds, 1.8% hits; in the data active = inhibition mostly above about 38%, no sharp cut-off; inactive = mostly below about 40%;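 also: 0% = agonist challenge alone and 100% = reference antagonist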
# TAAR1 ag – human TAAR1 agonism; CHO RD-HGA16 TAAR1, Fluo-8 calcium fluorescence; vehicle wells 0%, saturating PEA agonist 100%; activation, % at 3 µM; 360,000 compounds, 0.99% hits; AID 624467;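 active = activation above the mean activation of all test compounds in the run plus 3 SD, cut at about 38% in these data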
#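 Assay system: CHO-derived RD-HGA16 cells with stable Gα16 and human TAAR1; timing: 17-24 h seeding, 75 min 37 °C dye, 30 min RT; read-out: % activation from peak over basal fluorescence ratio, DMSO-to-PEA scaled; measured by: kinetic Fluo-8 calcium fluorescence; benchmarks: low control DMSO, high control PEA (EC100); doses: 3 µM single concentration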
# TAAR1 antagonist – antagonists of human TAAR1. Q96RJ0. CHO RD-HGA16 TAAR1, Fluo-8 calcium fluorescence, antagonist. inhibition, % at 3 µM. 360,000 compounds, 1.5% hits. AID 624466;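 active = inhibition above a per-plate cutoff, the mean inhibition of test compounds on that plate plus 3 SD, cut at about 49% in these data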;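 also: 0% = DMSO plus EC80 beta-PEA response and 100% = DMSO alone without agonist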
#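 Assay system: RD-HGA16 CHO cells with stable hTAAR1 and Gα16 / Reagent: EC80 β-phenethylamine stimulus / Doses: 3 µM, single point / Timing: dye loading 75 min at 37 °C, then 30 min room temperature / Measured by: Fluo-8 intracellular calcium dye fluorescence, real-time kinetic reads / Controls: vehicle wells and EC80 agonist wells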
# GPR7 antag – blocks human GPR7 receptor signaling | GPR7-expressing cells, fluorescence antagonist assay | 290,000 compounds, 1.1% hits | inhibition, % at 4.4 µM | P48145 | AID 1861; in the data active = inhibition above about 16%, passing the limit was not always enough;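 also: cells stimulated with the agonist NPW; 0% = agonist with vehicle and 100% = vehicle without agonist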
# Target sequence (P48145 whole entry, looked up): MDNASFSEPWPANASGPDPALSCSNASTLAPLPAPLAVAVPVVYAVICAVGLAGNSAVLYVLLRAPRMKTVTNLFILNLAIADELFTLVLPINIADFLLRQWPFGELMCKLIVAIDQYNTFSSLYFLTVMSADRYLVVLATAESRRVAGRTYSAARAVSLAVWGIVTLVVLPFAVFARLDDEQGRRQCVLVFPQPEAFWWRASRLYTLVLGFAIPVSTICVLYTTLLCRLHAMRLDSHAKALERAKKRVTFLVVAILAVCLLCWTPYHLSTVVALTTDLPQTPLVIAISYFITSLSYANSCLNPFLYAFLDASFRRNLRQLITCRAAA
# TAAR1 ag conf – human TAAR1 agonism, confirmed; shares compounds with TAAR1 ag; activation, % at 3 µM; 2,400 compounds, 82% hits; CHO RD-HGA16 TAAR1, Fluo-8 calcium fluorescence; scaled: DMSO 0%, maximal phenethylamine 100%; AID 651783;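 active = activation above a cutoff set at the run's mean compound activation plus 3 SD, cut at about 39% in these data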
# Ga16 nonsel ag – counter-screen for TAAR1 agonists: nonselective agonists in parental cells; activation, % at 3 µM; CHO-Ga16 parental, Fluo-8 calcium fluorescence; normalized to maximal ATP response, DMSO zero; shares compounds with TAAR1 ag; AID 651787; 2,400 compounds, 50% hits;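 active = activation above the run cutoff, the mean activation over all tested wells plus 3 SD, cut at about 12% in these data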;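 also: 0% = DMSO wells and 100% = maximal ATP response on the peak over basal ratio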
# TAAR1 desens – human TAAR1 agonist that also desensitizes the receptor | CHO RD-HGA16 hTAAR1, Fluo-8 calcium, beta-PEA response inhibition | shares compounds with TAAR1 ag | inhibition, % at 3 µM | 2,400 compounds, 46% hits;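 active = inhibition above the run cutoff, the mean inhibition of all test compounds plus 3 SD, cut at about 49% in these data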;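 also: beta-PEA stimulus applied at its EC80; loss of beta-PEA calcium signal after compound pretreatment read as receptor desensitization; 0% = DMSO with beta-PEA at EC80 and 100% = DMSO alone without agonist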
# Ga16 nonsel ant – counter-screen for TAAR1 agonists: nonselective Ga16 antagonists | shares compounds with TAAR1 ag | CHO-Ga16 ATP-induced calcium, Fluo-8 fluorescence | inhibition, % at 3 µM | 2,400 compounds, 39% hits;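 active = inhibition above the plate's mean compound inhibition plus 3 SD, computed per plate, cut at about 22% in these data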;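 also: 0% = EC80 ATP with DMSO and 100% = DMSO wells without ATP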
# Starred values were filed as active, the others as inactive; / = no result given; + = active, no number.
SMILES,OX1R antag-1,CHO parental Ca,OX1R antag-2,TAAR1 ag,TAAR1 antagonist,GPR7 antag,TAAR1 ag conf,Ga16 nonsel ag,TAAR1 desens,Ga16 nonsel ant
Nc1cc(=O)n(Cc2ccccc2)c(N)c1C(=O)NCc1ccccc1,/,/,/,4,-2,/,/,/,/,/
COc1ccc(NC(=O)CCc2nc(-c3ccccc3F)no2)cc1,-2,-12,24,48*,15,-2,67*,8,44,20
CC(C)c1cc(=O)oc2c3c4c(cc12)CCCN4CCC3,-19,-21,37,1,14,6,/,/,/,/
Cc1[nH]nc2c1C(c1cccc(C(F)(F)F)c1)NC2=O (centres undefined),/,/,/,1,0,/,/,/,/,/
COc1ccc(C(=O)N2CCCC(C)(C(=O)NS(=O)(=O)C3CC3)C2)cc1 (centres undefined),/,/,/,2,-26,/,/,/,/,/
Cc1ccc2nsnc2c1NC(=O)c1ccc([N+](=O)[O-])cc1,-12,-3,38,1,-3,-9,/,/,/,/
O=c1[nH]c(CSc2ncn[nH]2)nc2ccccc12,2,-3,3,42*,-23,-10,37,2,16,6
COc1ccc(-c2nc(CSCC(=O)N3CCc4ccccc4C3)c(C)o2)cc1OC,-29,-24,26,68*,29,-4,94*,2,60*,1
COc1ccc(-c2cc(-c3nnc(COC(=O)CC4CCCC4)o3)c3ccccc3n2)cc1OC,-27,-2,4,4,29,-2,/,/,/,/
CCOCCCn1c(SCC(=O)Nc2ccccc2)nc2ccccc2c1=O,-32,-19,9,6,-1,-13,/,/,/,/
CC(C)c1ccc(/C=C2\SC(N3CCOCC3)=NC2=O)cc1,-21,-17,27,3,-45,-5,/,/,/,/
OC(c1cc(-c2ccc(C(F)(F)F)cc2)nc(C(F)(F)F)c1)C1CCCCN1 (centres undefined),-2,8,-16,82*,48,42*,82*,62*,69*,70*
COc1cc(C=NNC(=O)Cn2nc(C)cc2C)ccc1OC(=O)C1CC1,-4,-8,9,+,-2,/,2,2,5,1
Cc1c(C)n(CC(O)CN2CCCCCC2)c2ccccc12 (centres undefined),-33,-2,7,0,-2,-1,/,/,/,/
O=[N+]([O-])c1cccc(NC(=S)N2CCc3ccccc3C2)c1,-3,-3,9,55*,31,19,50*,6,21,16
C=C(C)CN(CC)C(=O)COc1ccc(S(=O)(=O)Nc2ccc(OC)cc2)cc1,2,-4,9,63*,14,8,59*,30*,23,22*
CC1=C2C3OC(=O)C(C)C3CCC2(C)C=C(Cl)C1=O (centres undefined),/,/,/,10,-25,/,/,/,/,/
O=C(Cc1cccs1)N[C@@H]1c2ccccc2CC[C@@H]1OCc1ccccc1,-17,-17,16,59*,82*,/,0,6,12,18
CC(=O)Nc1ccc(S(=O)(=O)N2CCC(C(=O)NCc3cccnc3)CC2)cc1,11,16,0,4,-19,-2,/,/,/,/
FC(F)(F)c1cc(-c2ccco2)nc(NCCc2ccccc2)n1,-41,-27,8,55*,11,-12,83*,1,34,9
CCCCn1c(N)c(N(CC(C)C)C(=O)C2CC(=O)N(c3ccc(C)cc3)C2)c(=O)[nH]c1=O (centres undefined),-13,-10,11,-1,3,/,/,/,/,/
CCOC(=O)N1CCN(C(=O)CN(Cc2ccccc2)S(C)(=O)=O)CC1,2,-1,15,0,-10,-16,/,/,/,/
Cc1cc(C(=O)OCC(=O)NCc2ccc(Cl)cc2)c(C)o1,-7,6,10,3,9,9,/,/,/,/
CN(CCc1ccccc1)Cc1nc(-c2cnccn2)no1,-21,-8,7,53*,-11,-9,34,1,13,11
CC1CCCC(NC(=O)COC(=O)c2ccccc2[N+](=O)[O-])C1C (centres undefined),-20,-15,8,1,-13,-8,/,/,/,/
SMILES,OX1R antag-1,CHO parental Ca,OX1R antag-2,TAAR1 ag,TAAR1 antagonist,GPR7 antag,TAAR1 ag conf,Ga16 nonsel ag,TAAR1 desens,Ga16 nonsel ant
CCOC(=O)c1csc(NC(=O)CSc2nnnn2-c2ccc(OC)cc2)n1,-20,-16,12,53*,-4,0,30,16*,10,8
O=C(NNC(=O)c1ccc([N+](=O)[O-])cc1)c1ccc(F)cc1,6,0,61,5,-20,/,/,/,/,/
COc1ccc(-c2nc3cc(C)ccn3c2NC(=O)c2ccccc2OC)cc1,-25,-31,2,10,37,-14,/,/,/,/
COc1ccc(N=Cc2sc(O)c3ccccc23)cc1,67*,46*,26,84*,64*,0,46*,72*,53*,69*
Cc1ccc(C)c(N2CN(CCC3=CCCCC3)CNC2=S)c1,-23,-13,6,59*,23,1,53*,1,59*,14
O=C(NNC(=O)c1cc(-c2ccncc2)nc2ccccc12)c1cccc(Cl)c1,-19,-17,14,11,37,/,/,/,/,/
Cc1ccc(S(=O)(=O)N2C[C@H]3n4c(=O)ccc(=O)n4C[C@H](OC(=O)NCc4ccccc4F)[C@@]3(O)C2)cc1,/,/,/,0,-20,/,/,/,/,/
COc1ccccc1CCn1cnc(-c2ccc(Cl)cc2)c1CC(C)C,/,/,/,53*,66*,/,84*,3,55*,19
CCNc1cc(Nc2c(C)n(C)n(-c3ccccc3)c2=O)c([N+](=O)[O-])c2nonc12,2,-2,39,0,11,-14,/,/,/,/
COc1ccc(N2C[C@H](C)[C@@H](CC(=O)Nc3ccc(Br)cc3)C2=O)cc1,/,/,/,1,-12,/,/,/,/,/
COc1ccccc1CCNC(=O)C(=O)NCC1CCCN1S(=O)(=O)c1ccccc1 (centres undefined),20,-33,49*,49*,59*,/,72*,8,65*,31*
